Reference: ChEMBL document CHEMBL2057190, “Short synthesis and antimalarial activity of fagaronine” (Bioorg Med Chem, 2012)

Columns and labels:
Vero = test: Cytotoxicity against african green monkey Vero cells; type: cell-based; details: Chlorocebus sabaeus
[1] = system: Plasmodium vinckei petteri; test: Antiplasmodial activity Plasmodium vinckei petteri infected in CD mouse assessed as suppression of parasitaemia at 10 mg/kg/day, ip administered from day 0 to day 3 and measured on day 4 by Giemsa staining relative to control; type: functional; details: route intraperitoneal
In short: (§1)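 Female CD mice (mean weight 20 2 g) were infected on day 0 with 10⁶ P. vinckei petteri-infected red cells in RPMI. Groups of five received drug intraperitoneally daily from day 0 to 3. On day 4, parasitaemia was counted on Giemsa-stained smears (at least 5000 erythrocytes). Inhibition % = (control − treated)/control × 100, with RPMI-only mice as controls. ED₅₀ was taken as the dose giving 50% inhibition.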

[2] = system: Plasmodium vinckei petteri; test: Antiplasmodial activity Plasmodium vinckei petteri infected in CD mouse assessed as suppression of parasitaemia at 1 mg/kg/day, ip administered from day 0 to day 3 and measured on day 4 by Giemsa staining relative to control; type: functional; details: route intraperitoneal; in short: as §1
[3] = system: Plasmodium vinckei petteri; test: Antiplasmodial activity Plasmodium vinckei petteri infected in ip dosed CD mouse assessed as suppression of parasitaemia administered from day 0 to day 3 and measured on day 4 by Giemsa staining; type: functional; in short: as §1
[4] = system: Plasmodium vinckei petteri; test: Antiplasmodial activity Plasmodium vinckei petteri infected in CD mouse assessed as survival of infected mouse at 10 mg/kg/day, ip administered from day 0 to day 3 and measured on day 4 (reference value: 9.5 days); type: functional; details: route intraperitoneal
[5] = system: Plasmodium vinckei petteri; test: Antiplasmodial activity Plasmodium vinckei petteri infected in CD mouse assessed as survival of infected mouse at 1 mg/kg/day, ip administered from day 0 to day 3 and measured on day 4 (reference value: 9.5 days); type: functional; details: route intraperitoneal
Plasmodium falciparum [6] = test: Antiplasmodial activity against chloroquine-sensitive Plasmodium falciparum 3D7 assessed as [3H]hypoxanthine incorporation after 48 hrs; type: functional, organism-based
In short: (§2)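 P. falciparum was cultured per Trager–Jensen with modifications and synchronised by magnetic concentration plus 5% sorbitol lysis. Cultures, mostly at ring stage, were exposed to increasing drug dilutions in triplicate for 48 h. Growth was measured by [³H]-hypoxanthine incorporation to give IC₅₀. Values are means of two independent experiments run in triplicate.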

Plasmodium falciparum [7] = test: Antiplasmodial activity against chloroquine-resistant Plasmodium falciparum FcB1/Columbia assessed as [3H]hypoxanthine incorporation after 48 hrs; type: functional, organism-based; in short: as §2
Plasmodium falciparum [8] = test: Antiplasmodial activity against chloroquine-resistant Plasmodium falciparum FcM29 assessed as [3H]hypoxanthine incorporation after 48 hrs; type: functional, organism-based; in short: as §2
[9] = Selectivity ratio of IC50 for african green monkey Vero cells to IC50 for […] Plasmodium falciparum FcB1/ Columbia; type: ADME, cell-based; details: read-out: Ratio IC50
In short: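 Selectivity index = Vero IC₅₀ / FcB1 IC₅₀. Vero cells were grown as for P. falciparum but with 10% foetal calf serum in place of 5% human serum, exposed to increasing concentrations for 48 h, and growth read by [³H]-hypoxanthine incorporation against untreated wells (100%). Doxorubicin served as control.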

[10] = system: Plasmodium vinckei petteri; test: Antiplasmodial activity Plasmodium vinckei petteri infected in CD mouse assessed as suppression of parasitaemia at 5 mg/kg/day, ip administered from day 0 to day 3 and measured on day 4 by Giemsa staining relative to control; type: functional; details: route intraperitoneal; in short: as §1
[11] = system: Plasmodium vinckei petteri; test: Antiplasmodial activity Plasmodium vinckei petteri infected in CD mouse assessed as suppression of parasitaemia at 2.5 mg/kg/day, ip administered from day 0 to day 3 and measured on day 4 by Giemsa staining relative to control; type: functional; details: route intraperitoneal; in short: as §1
[12] = system: Plasmodium vinckei petteri; test: Antiplasmodial activity Plasmodium vinckei petteri infected in CD mouse assessed as survival of infected mouse at 5 mg/kg/day, ip administered from day 0 to day 3 and measured on day 4 (reference value: 9.5 days); type: functional; details: route intraperitoneal
[13] = system: Plasmodium vinckei petteri; test: Antiplasmodial activity Plasmodium vinckei petteri infected in CD mouse assessed as survival of infected mouse at 2.5 mg/kg/day, ip administered from day 0 to day 3 and measured on day 4 (reference value: 9.5 days); type: functional; details: route intraperitoneal
Mus musculus = test: Toxicity in CD mouse infected with Plasmodium venckei petteri at 10 mg/kg/day, ip administered from day 0 to day 3; type: organism-based; design: route intraperitoneal; details: in vivo
In short: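 CD female mice infected with 10⁶ P. vinckei petteri-infected red cells were given drug ip daily on days 0–3 and observed for signs of acute toxicity. Survival was followed for 13 days post-infection.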

SMILES | IC50 (Vero) | inhibition in vivo at 10 mg/kg/day [1] | inhibition in vivo at 1 mg/kg/day [2] | ED50 [3] | MSD [4] | MSD [5] | IC50 (Plasmodium falciparum [6]) | IC50 (Plasmodium falciparum [7]) | IC50 (Plasmodium falciparum [8]) | selectivity ratio [9] | inhibition in vivo at 5 mg/kg/day [10] | inhibition in vivo at 2.5 mg/kg/day [11] | MSD [12] | MSD [13] | Activity (Mus musculus)
CCN(CC)CCCC(C)Nc1ccnc2cc(Cl)ccc12 (configuration not stated) [CHLOROQUINE] | > 50000 nM | 94.8% | 3.2% | 5.5 mg/kg/day | >13 days | 9.5 days |  |  |  |  |  |  |  |  | 
COc1cccc2c1C(=O)c1c(O)c3c(c(O)c1C2=O)C[C@@](O)(C(=O)CO)C[C@@H]3O[C@H]1C[C@H](N)[C@H](O)[C@H](C)O1 [DOXORUBICIN] | 6400 nM |  |  |  |  |  |  |  |  |  |  |  |  |  | 
COc1cc2c(ccc3c4cc(OC)c(OC)cc4c[n+](C)c23)cc1O.[I-] [FAGARONINE IODIDE] | > 21000 nM | 91.5% | 4.8% | 6 mg/kg/day | >13 days | 8.6 days | 7.6 nM | 14.9 nM | 7.4 nM | > 1400 | 38.1% | 27% | 10.7 days | 11.5 days | Non-toxic
